In ChEMBL document CHEMBL3399929 (Bioorg Med Chem, 2015):
≈ marks a conversion by molar mass, not a printed value.

Assays:
[1] = tested on: Mycobacterium tuberculosis H37Rv; assay: Inhibition of Mycobacterium tuberculosis H37Rv ATP synthase assessed as reduction in total ATP content at 0.5 ug/ml after 18 hrs by bead-vortexing settling method
Procedure, shortened: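 H37Rv was declumped by bead-vortexing and settling, adjusted to McFarland 1, then diluted 100-fold. Portions of 1 mL in tubes with 0.5 mm glass beads were exposed to compound for 18 h at 37 °C. Samples were heated 8–10 min, chilled on ice, and bead-beater lysed. Cleared lysate ATP was measured by luciferase assay.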

[2] = Inhibition of Mycobacterium smegmatis TMC 607 ATP synthase incubated for 10 mins prior to NADH addition measured after 1 hr by luminescence assay; set-up: species or system Mycolicibacterium smegmatis; details: read-out: IC50
[3] = tested on: Mycobacterium tuberculosis; assay: Antimycobacterial activity against Mycobacterium tuberculosis H37Rv after 4 weeks by agar dilution assay; type: functional; details: for MIC: Mycobacterium tuberculosis, H37Rv, 672 h, read-out: MIC100
Procedure, shortened: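 Agar dilution method. DMSO stocks (5 mg/mL) were serially diluted in DMSO, and 0.1 mL of each was mixed into 1.9 mL Middlebrook 7H10 agar with OADC and set as slants. Each tube received about 10^5 bacilli from a 3-week Lowenstein–Jensen culture suspended in saline with 0.05% Tween-80. Tubes were incubated at 37 °C for 4 weeks. MIC was the lowest concentration with no visible growth.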

[4] = Cytotoxicity against African green monkey Vero cells after 72 hrs yb resazurin assay; type: cell-based; details: chlorocebus sabaeus
Procedure, shortened: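 Vero cells were seeded overnight in RPMI with 10% heat-inactivated FBS at 37 °C, 5% CO2. Cells were exposed in triplicate to concentrations from 100 to 1.56 µg/mL for 72 h. Resazurin (0.1%) was then added for 4–5 h, and fluorescence was read at ex 530/em 590 nm. CC50 was derived from the fluorescence plot.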

[5] = Cytotoxicity against mouse bone marrow macrophages […]; type: cell-based; details: macrophage
[6] = Selectivity index, ratio of CC50 for African green monkey Vero cells to MIC100 for Mycobacterium tuberculosis H37Rv; type: toxicity, cell-based; details: read-out: Selectivity Index
Procedure, shortened: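 Selectivity index is CC50 from the Vero resazurin assay divided by the agar-dilution MIC against H37Rv.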

Structure (SMILES)	IC50 [2]	further results
CO[C@H]1/C=C/O[C@@]2(C)Oc3c(C)c(O)c4c(O)c(c(/C=N/N5CCN(C)CC5)c(O)c4c3C2=O)NC(=O)/C(C)=C\C=C\[C@H](C)[C@H](O)[C@@H](C)[C@@H](O)[C@@H](C)[C@H](OC(C)=O)[C@@H]1C		inhibition [1]: 69.6%
CCN(CC)Cc1cc(N(c2cc(C)nc3cc(Cl)ccc23)S(=O)(=O)c2cccc3cccnc23)ccc1O	1.85 µM	
CCN(CC)Cc1cc(N(c2cc(C)nc3cc(Cl)ccc23)S(=O)(=O)c2cccc(C(F)(F)F)c2)ccc1O	1.36 µM	
CCN(CC)Cc1cc(N(c2cc(C)nc3cc(Cl)ccc23)S(=O)(=O)[C@@]23CCC(CC2=O)C3(C)C)ccc1O	3.41 µM	
CCN(CC)Cc1cc(N(c2cc(C)nc3cc(Cl)ccc23)S(=O)(=O)c2ccc(Cl)s2)ccc1O	0.36 µM	MIC100 [3]: 6.25 µg/mL (≈ 11.4 µM)
CCN(CC)Cc1cc(N(c2cc(C)nc3cc(Cl)ccc23)S(=O)(=O)c2cc(Cl)ccc2Cl)ccc1O	1.34 µM	
CCN(CC)Cc1cc(Nc2cc(C)nc3cc(Cl)ccc23)ccc1O	5.45 µM	MIC [3]: > 50 µg/mL
CCN(CC)Cc1cc(N(c2cc(C)nc3cc(Cl)ccc23)S(=O)(=O)c2cccs2)ccc1O	1.57 µM	
CCN(CC)Cc1cc(N(c2cc(C)nc3cc(Cl)ccc23)S(=O)(=O)c2ccc3ccccc3c2)ccc1O	0.92 µM	MIC [3]: > 25 µg/mL
CCN(CC)Cc1cc(N(c2cc(C)nc3cc(Cl)ccc23)S(=O)(=O)c2ccc(Cl)c(Cl)c2)ccc1O	1.26 µM	
CCN(CC)Cc1cc(N(c2cc(C)nc3cc(Cl)ccc23)S(=O)(=O)c2ccc(Cl)cc2)ccc1O	0.53 µM	CC50 at 72 h [4]: > 300 µg/mL; Activity [5]: Non-toxic; selectivity ratio [6]: > 48; MIC100 [3]: 6.25 µg/mL (≈ 11.5 µM)
CCN(CC)Cc1cc(N(c2cc(C)nc3cc(Cl)ccc23)S(=O)(=O)c2cccc3ccccc23)ccc1O	1 µM	MIC [3]: 12.5 µg/mL (≈ 22.3 µM)
CCN(CC)Cc1cc(N(c2cc(C)nc3cc(Cl)ccc23)S(=O)(=O)c2c(C(C)C)cc(C(C)C)cc2C(C)C)ccc1O	3.29 µM	
CCN(CC)Cc1cc(N(c2cc(C)nc3cc(Cl)ccc23)S(=O)(=O)c2ccc(C#N)cc2)ccc1O	0.74 µM	MIC [3]: > 12.5 µg/mL
CCN(CC)Cc1cc(N(c2cc(C)nc3cc(Cl)ccc23)S(=O)(=O)c2ccc([N+](=O)[O-])cc2)ccc1O	0.39 µM	CC50 at 72 h [4]: 55 µg/mL (≈ 99.1 µM); selectivity ratio [6]: 18; MIC100 [3]: 6.25 µg/mL (≈ 11.3 µM)
CCN(CC)Cc1cc(N(c2cc(C)nc3cc(Cl)ccc23)S(=O)(=O)c2c(C)cc(C)cc2C)ccc1O	1.04 µM	
CCN(CC)Cc1cc(N(c2cc(C)nc3cc(Cl)ccc23)S(=O)(=O)c2cc(C)cc(C)c2)ccc1O	1.83 µM	
